ChEMBL document CHEMBL3112583, “Modular construction of quaternary hemiaminal-based inhibitor candidates and their in cellulo assessment with HIV-1 protease” (Bioorg Med Chem, 2013)
The source made the active and inactive calls. The rule behind the calls is not given here.

Tests used:
[1] = Cytotoxicity against mouse NIH/3T3 cells assessed as cell survival after 72 hrs by MTT assay
[2] = target: T1, MDR1 (ABCB1, P-gp) (Homo sapiens, UniProt P08183); experiment: Inhibition of MDR1 (unknown origin) expressed in mouse NIH/3T3 cells assessed as inhibition of mitoxatrone efflux at 2 uM after 1 hr by FACS analysis; format: cell-based; conditions: NIH/3T3 cells expressing MDR1, probe mitoxantrone (printed: mitoxatrone)
[3] = target: T1, MDR1 (ABCB1, P-gp); experiment: Inhibition of MDR1 (unknown origin) expressed in mouse NIH/3T3 cells assessed as inhibition of mitoxatrone efflux at 10 uM after 1 hr by FACS analysis; format: cell-based, NIH3T3; conditions: NIH/3T3 cells expressing MDR1, probe mitoxantrone (printed: mitoxatrone)
[4] = Cytotoxicity against human HEK293 cells expressing BCRP assessed as cell survival after 72 hrs by MTT assay
[5] = target: T2, BCRP (ABCG2) (Homo sapiens, UniProt Q9UNQ0); experiment: Inhibition of BCRP (unknown origin) expressed in mouse NIH/3T3 cells assessed as inhibition of mitoxatrone efflux at 10 uM after 1 hr by FACS analysis; format: cell-based, NIH3T3; conditions: NIH/3T3 cells expressing BCRP, probe mitoxantrone (printed: mitoxatrone)
T2 sequence (Q9UNQ0 whole entry): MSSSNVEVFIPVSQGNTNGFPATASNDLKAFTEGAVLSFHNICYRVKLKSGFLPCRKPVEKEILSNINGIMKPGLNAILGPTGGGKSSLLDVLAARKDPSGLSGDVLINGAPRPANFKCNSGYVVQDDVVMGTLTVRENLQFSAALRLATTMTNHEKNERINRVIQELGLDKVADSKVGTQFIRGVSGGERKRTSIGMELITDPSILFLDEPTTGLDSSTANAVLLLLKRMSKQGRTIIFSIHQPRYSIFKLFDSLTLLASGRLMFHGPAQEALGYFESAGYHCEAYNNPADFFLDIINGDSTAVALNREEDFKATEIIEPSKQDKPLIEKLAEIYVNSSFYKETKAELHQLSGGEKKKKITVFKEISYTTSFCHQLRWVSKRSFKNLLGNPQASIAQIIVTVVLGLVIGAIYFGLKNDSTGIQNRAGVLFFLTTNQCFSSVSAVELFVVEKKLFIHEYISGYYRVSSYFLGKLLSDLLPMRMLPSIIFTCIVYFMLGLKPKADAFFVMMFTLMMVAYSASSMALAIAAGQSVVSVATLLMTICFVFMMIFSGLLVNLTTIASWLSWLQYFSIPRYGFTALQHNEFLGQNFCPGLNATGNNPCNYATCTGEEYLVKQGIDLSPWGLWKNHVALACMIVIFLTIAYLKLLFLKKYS

[6] = Cytotoxicity against mouse NIH/3T3 cells expressing pgp assessed as cell survival at >30 to 50 uM after 72 hrs by MTT assay; format: ADME, cell-based, NIH3T3; conditions: NIH/3T3 cells expressing P-gp
[7] = Cytotoxicity against human HEK293 cells assessed as cell survival after 72 hrs by MTT assay
[8] = target: T3, Protease (Human immunodeficiency virus 1, UniProt Q9YQ12); experiment: Inhibition of HIV-1 recombinant protease using DABCYL-GABA-Ser-Asn-Tyr-Pro-Ile-Val-Gln-EDANS as substrate incubated for 30 mins prior to substrate addition by Hanes plot analysis
[9] = target: Protease (Human immunodeficiency virus 1) (UniProt Q9YQ12); experiment: Inhibition of HIV-1 protease in human T cells assessed as increase in eGFP expression at 1 to 100 uM after 24 hrs by flow cytometry; format: cell-based; conditions: T-cell
Method in brief: (§1)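 SupT1 T cells carry an HIV-1 protease–Gal4 fusion under a tetracycline-inducible promoter and a Gal4-responsive eGFP reporter. They were kept in RPMI 1640 with 10% FBS and 1% penicillin/streptomycin at 37 °C in 5% CO₂. Cells were grown 24 h with 1–100 µM compound, with indinavir (0.0001–10 µM) as reference, then induced with […] doxycycline. eGFP was read 48 h later by flow cytometry (ex 488/em 530 nm).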

[10] = target: T2, BCRP (ABCG2); experiment: Inhibition of BCRP (unknown origin) expressed in mouse NIH/3T3 cells assessed as inhibition of mitoxatrone efflux at 2 uM after 1 hr by FACS analysis; format: cell-based, NIH3T3; conditions: NIH/3T3 cells expressing BCRP, probe mitoxantrone (printed: mitoxatrone)
[11] = target: T3, Protease; experiment: Inhibition of HIV-1 recombinant protease using DABCYL-GABA-Ser-Asn-Tyr-Pro-Ile-Val-Gln-EDANS as substrate incubated for 30 mins prior to substrate addition by Dixon plot analysis
[12] = target: T3, Protease; experiment: Inhibition of HIV-1 recombinant protease using DABCYL-GABA-Ser-Asn-Tyr-Pro-Ile-Val-Gln-EDANS as substrate incubated for 30 mins prior to substrate addition by Lineweaver-Burk plot analysis
[13] = (§2) Cytotoxicity against mouse NIH/3T3 cells expressing pgp assessed as cell survival after 72 hrs by MTT assay; format: ADME, cell-based, NIH3T3; conditions: NIH/3T3 cells expressing P-gp
[14] = system: HEK293; experiment: Cytotoxicity against human HEK293 cells expressing BCRP assessed as cell survival after 72 hrs by MTT assay; format: ADME, cell-based; conditions: hek293, 72 h
Method in brief: (§3)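 HEK293 cells stably transfected with BCRP, or with empty vector (HEK293-pcDNA3) as parental control, kept in high-glucose DMEM with 10% FBS, 1% penicillin/streptomycin and 0.75 mg/mL G418, at 37 °C in humidified 5% CO₂. Cells were exposed for 72 h to increasing compound concentrations, and survival was read by MTT colorimetric assay. IC50 is the mean ± sd of at least three independent experiments.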

[15] = Cytotoxicity against mouse NIH/3T3 cells assessed as cell survival after 72 hrs by MTT assay; format: cell-based, NIH3T3
[16] = system: HEK293; experiment: Cytotoxicity against human HEK293 cells assessed as cell survival after 72 hrs by MTT assay; format: cell-based; conditions: hek293, 72 h
Method in brief: as §3

[17] = target: Protease (Human immunodeficiency virus 1) (UniProt Q9YQ12); experiment: Inhibition of HIV-1 protease in human T cells assessed as increase in eGFP expression at >20 uM after 24 hrs by flow cytometry; format: cell-based; conditions: T-cell
Method in brief: as §1

[18] = system: NIH3T3; experiment: as §2; format: ADME, cell-based; conditions: nih3t3, 72 h
[19] = target: Protease (Human immunodeficiency virus 1) (UniProt Q9YQ12); experiment: Inhibition of HIV-1 protease in human T cells assessed as increase in eGFP expression at 0.1 uM after 24 hrs by flow cytometry; format: cell-based; conditions: T-cell
[20] = Cytotoxicity against mouse NIH/3T3 cells expressing pgp assessed as cell survival after 72 hrs by MTT assay; conditions: NIH/3T3 cells expressing P-gp
[21] = Cytotoxicity against human HEK293 cells expressing BCRP assessed as cell survival after 72 hrs by MTT assay; remark: listed apart in the source
[22] = Cytotoxicity against human HEK293 cells assessed as cell survival after 72 hrs by MTT assay; remark: listed apart in the source
[23] = Cytotoxicity against mouse NIH/3T3 cells assessed as cell survival after 72 hrs by MTT assay; remark: listed apart in the source

T3 sequence (Q9YQ12 whole entry): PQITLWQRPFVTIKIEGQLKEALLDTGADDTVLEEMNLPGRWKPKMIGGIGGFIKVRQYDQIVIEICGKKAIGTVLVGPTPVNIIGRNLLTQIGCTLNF
Protease (Human immunodeficiency virus 1), sequence (Q9YQ12 as listed by the source): as the sequence (Q9YQ12 whole entry) above
T1 sequence (P08183 whole entry): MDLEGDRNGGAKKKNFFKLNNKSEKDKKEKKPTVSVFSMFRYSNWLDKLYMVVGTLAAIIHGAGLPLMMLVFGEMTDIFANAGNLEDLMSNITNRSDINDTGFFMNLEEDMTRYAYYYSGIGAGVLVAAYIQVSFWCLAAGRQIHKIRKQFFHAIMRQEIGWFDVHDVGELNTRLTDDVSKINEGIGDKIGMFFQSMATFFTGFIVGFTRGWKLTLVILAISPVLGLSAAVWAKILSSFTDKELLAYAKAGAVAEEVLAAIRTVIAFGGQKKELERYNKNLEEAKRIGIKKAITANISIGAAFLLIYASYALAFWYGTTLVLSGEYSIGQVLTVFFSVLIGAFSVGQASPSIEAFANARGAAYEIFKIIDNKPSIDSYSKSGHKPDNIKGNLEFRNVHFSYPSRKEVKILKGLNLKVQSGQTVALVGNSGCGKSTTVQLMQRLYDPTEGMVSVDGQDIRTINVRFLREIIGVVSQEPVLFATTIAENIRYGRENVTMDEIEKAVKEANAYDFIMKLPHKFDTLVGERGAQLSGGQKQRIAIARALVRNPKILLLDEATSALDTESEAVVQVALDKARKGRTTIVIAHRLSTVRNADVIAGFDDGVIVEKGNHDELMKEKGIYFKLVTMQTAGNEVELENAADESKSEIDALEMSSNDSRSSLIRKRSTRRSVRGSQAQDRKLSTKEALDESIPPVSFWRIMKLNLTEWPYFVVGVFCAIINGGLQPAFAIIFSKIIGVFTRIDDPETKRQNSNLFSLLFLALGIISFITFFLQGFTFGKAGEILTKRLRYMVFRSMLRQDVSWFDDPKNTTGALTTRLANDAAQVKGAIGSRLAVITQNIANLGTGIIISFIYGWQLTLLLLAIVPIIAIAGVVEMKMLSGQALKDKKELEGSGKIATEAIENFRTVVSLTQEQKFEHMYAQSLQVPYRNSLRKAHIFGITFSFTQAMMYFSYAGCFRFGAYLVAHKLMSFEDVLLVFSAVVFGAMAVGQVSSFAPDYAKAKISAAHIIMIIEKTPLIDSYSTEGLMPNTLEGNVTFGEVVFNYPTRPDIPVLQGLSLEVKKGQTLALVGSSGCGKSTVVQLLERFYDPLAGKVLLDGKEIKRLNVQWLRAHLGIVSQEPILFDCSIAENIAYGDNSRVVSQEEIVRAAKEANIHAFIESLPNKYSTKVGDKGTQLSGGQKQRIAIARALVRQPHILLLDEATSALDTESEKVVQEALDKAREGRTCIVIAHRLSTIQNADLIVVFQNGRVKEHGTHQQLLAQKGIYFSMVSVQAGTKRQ

SMILES	IC50 at 72 h [1] [µM]	inhibition at 1 h, 2 µM [2] [%]	inhibition at 1 h, 10 µM [3] [%]	IC50 at 72 h [4] [µM]	inhibition at 1 h, 10 µM [5] [%]	IC50 at 72 h [6] [µM]	IC50 at 72 h [7] [µM]	Ki [8] [µM]	inhibition [9]	inhibition at 1 h, 2 µM [10] [%]	Ki [11] [µM]	Ki [12] [µM]	inhibition [17]	also measured
O=C[C@H](Cc1ccc(O)cc1)NC(=O)N(Cc1ccccc1)N1CCCCC1	58.6	1.1	3	47.9	2.5	71.2	52.4	342	inactive	0.9	306	395	–	–
CN(C)N(Cc1ccccc1)C(=O)N[C@H](C=O)Cc1ccccc1	68.8	2.3	8.1	57.2	8.1	100	56.3	406	inactive	0.2	492	528	–	–
CC(C)(C)NC(=O)[C@@H]1C[C@@H]2CCCC[C@@H]2CN1C[C@@H](O)[C@H](Cc1ccccc1)NC(=O)[C@H](CC(N)=O)NC(=O)c1ccc2ccccc2n1	–	–	–	–	–	–	–	–	–	–	–	–	–	IC50 at 72 h [13]: 49 µM; Activity [14]: Not Active; IC50 at 72 h [15]: 37 µM; Activity [16]: Not Active
COc1cc2c(cc1OC)CN(CCc1ccc(NC(=O)c3cccc4c(=O)c5cccc(OC)c5[nH]c34)cc1)CC2	–	110	–	–	–	–	–	–	–	–	–	–	–	–
COc1cccc(CN(C(=O)N[C@H](C=O)Cc2ccccc2)N2CCCCC2)c1	39.4	7.7	22.7	37.2	8.1	46.8	42.6	410	–	0.9	334	320	Active	–
O=C[C@H](Cc1ccccc1)NC(=O)N(Cc1ccccc1)N1CCCCC1	42.6	5.5	6.4	34.8	0.3	48.6	37.6	257	–	0.2	292	172	Active	–
O=C[C@H](Cc1ccccc1)NC(=O)N(Cc1ccccc1)N1CCOCC1	–	7.1	11.5	–	3.3	–	–	366	inactive	0.2	996	317	–	Activity [18]: Not Active; Activity [14]: Not Active; IC50 at 72 h [15]: 79.8 µM; Activity [16]: Not Active
CC(C)(C)NC(=O)[C@@H]1CN(Cc2cccnc2)CCN1C[C@@H](O)C[C@@H](Cc1ccccc1)C(=O)N[C@H]1c2ccccc2C[C@H]1O	–	–	–	–	–	–	–	–	–	–	–	–	–	inhibition [19]: Active
O=C[C@H](Cc1ccccc1)NC(=O)N(Cc1cccc(O)c1)N1CCCCC1	42.1	4.6	4.8	23.1	8.4	43.5	35.3	242	–	2.5	144	272	Active	–
O=C[C@H](Cc1ccccc1)N(Cc1ccccc1)C(=O)N(Cc1ccccc1)N1CCCCC1	–	1.8	15	–	8.8	–	–	1120	inactive	1.8	993	463	–	IC50 at 72 h [20]: 12.8 µM; IC50 at 72 h [21]: 12.8 µM; IC50 at 72 h [22]: 17.6 µM; IC50 at 72 h [23]: 11.2 µM
